Tests used:
[1] = biological target: Vascular endothelial growth factor receptor 2 (Homo sapiens, UniProt P35968); test: Inhibition of KDR using Bio-Gastrintide as substrate by TR-FRET assay in presence of 50 uM of ATP
[2] = biological target: Hepatocyte growth factor receptor (Homo sapiens, UniProt P08581); test: Inhibition of MET using Bio-HER2tide as substrate by TR-FRET assay in presence of 50 uM of ATP
[3] = Clearance in human liver microsomes assessed as per mg of protein after 30 mins by LC/MS analysis; type: ADME, Microsome; settings: read-out: CLH
Method in brief: (§1)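 1 µM compound incubated at 37 °C for 30 min with liver microsomes (0.5 mg protein/mL) in 50 mM phosphate buffer pH 7.4 with 1 mM NADPH. Reaction stopped with threefold volume of acetonitrile and centrifuged. Remaining compound in supernatant quantified by LC/MS.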

[4] = tested on: KARPAS-299; test: Antiproliferative activity against human KARPAS299 cells after 96 hrs by cell counting assay; type: functional, cell-based; settings: KARPAS-299, 96 h
Method in brief: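 KARPAS-299 cells exposed to a range of compound concentrations for 96 h. Growth inhibition read by Cell Counting Kit-8.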

[5] = Clearance in mouse liver microsomes assessed as per mg of protein after 30 mins by LC/MS analysis; type: ADME, Microsome; settings: read-out: CLH; method in brief: as §1
[6] = biological target: Mast/stem cell growth factor receptor Kit (Homo sapiens, UniProt P10721); test: Inhibition of KIT using Bio-HER2tide as substrate by TR-FRET assay in presence of 50 uM of ATP
[7] = Half life in Sprague-Dawley rat at 1 mg/kg, iv; type: ADME, organism-based; set-up: dose 1 mg/kg, route intravenous; settings: in vivo
Method in brief: (§2)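 Sprague–Dawley rats, n = 3 per group, dosed po or iv at 1 mg/kg in 10% N,N-dimethylacetamide, 20% HP-β-CD and 0.02 M HCl in water. Heparinized blood taken at 0.08–72 h after iv and 0.50–72 h after po. Plasma analysed by LC–MS/MS.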

[8] = Oral bioavailability in cynomolgus monkey at 0.5 mg/kg; type: ADME, organism-based, Macaca fascicularis; settings: in vivo
Method in brief: (§3)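 Fasted cynomolgus monkeys, n = 2 per group, dosed po or iv at 0.5 mg/kg in 10% DMSO, 20% HP-β-CD and 0.02 M HCl in water. Heparinized blood sampled at 0.08–48 h after iv and 0.50–48 h after po. Plasma quantified by LC–MS/MS.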

[9] = Total clearance in Sprague-Dawley rat at 1 mg/kg, iv; type: ADME, organism-based; set-up: dose 1 mg/kg, route intravenous; settings: in vivo; method in brief: as §2
[10] = Cmax in cynomolgus monkey at 0.5 mg/kg, po; type: ADME, organism-based, Macaca fascicularis; set-up: dose 0.5 mg/kg, route oral; settings: in vivo; method in brief: as §3
[11] = AUC in Sprague-Dawley rat at 1 mg/kg, po; type: ADME, organism-based; set-up: dose 1 mg/kg, route oral; settings: plasma; method in brief: as §2
[12] = AUC in cynomolgus monkey at 0.5 mg/kg, po; type: ADME, organism-based, Macaca fascicularis; set-up: dose 0.5 mg/kg, route oral; settings: plasma; method in brief: as §3
[13] = tested on: KARPAS-299; test: Antitumor activity against human KARPAS299 cells expressing NPM-ALK xenografted mouse model assessed as tumor growth inhibition at 20 mg/kg, po; type: functional; settings: read-out: GI
[14] = Total clearance in cynomolgus monkey at 0.5 mg/kg, iv; type: ADME, organism-based, Macaca fascicularis; set-up: dose 0.5 mg/kg, route intravenous; settings: in vivo; method in brief: as §3
[15] = tested on: NCI-H2228; test: Antitumor activity against human NCI-H2228 cells expressing EML4-ALK xenografted mouse model assessed as tumor growth inhibition at 20 mg/kg, po; type: functional; settings: read-out: GI
[16] = tested on: Mus musculus; test: Toxicity in human NCI-H2228 cells expressing EML4-ALK xenografted mouse model assessed as body weight loss at 20 mg/kg, po; settings: in vivo
[17] = Oral bioavailability in Sprague-Dawley rat at 1 mg/kg; type: ADME, organism-based; settings: in vivo; method in brief: as §2
[18] = in vivo; settings: cynomolgus monkey, iv, 0.5 mg/kg
[19] = in vivo; settings: cynomolgus monkey, po, 0.5 mg/kg
[20] = Half life in Sprague-Dawley rat at 1 mg/kg, po; type: ADME, organism-based; set-up: dose 1 mg/kg, route oral; settings: in vivo; method in brief: as §2
[21] = Volume of distribution at steady state in Sprague-Dawley rat at 1 mg/kg, iv; type: ADME, organism-based; set-up: dose 1 mg/kg, route intravenous; settings: in vivo, read-out: Vdss; method in brief: as §2
[22] = Volume of distribution at steady state in cynomolgus monkey at 0.5 mg/kg, iv; type: ADME, organism-based, Macaca fascicularis; set-up: dose 0.5 mg/kg, route intravenous; settings: in vivo, read-out: Vdss; method in brief: as §3
[23] = Cmax in Sprague-Dawley rat at 1 mg/kg, po; type: ADME, organism-based; set-up: dose 1 mg/kg, route oral; settings: in vivo; method in brief: as §2
[24] = biological target: ALK tyrosine kinase receptor (Homo sapiens, UniProt Q9UM73)
ALK tyrosine kinase receptor, sequence (Q9UM73 whole entry): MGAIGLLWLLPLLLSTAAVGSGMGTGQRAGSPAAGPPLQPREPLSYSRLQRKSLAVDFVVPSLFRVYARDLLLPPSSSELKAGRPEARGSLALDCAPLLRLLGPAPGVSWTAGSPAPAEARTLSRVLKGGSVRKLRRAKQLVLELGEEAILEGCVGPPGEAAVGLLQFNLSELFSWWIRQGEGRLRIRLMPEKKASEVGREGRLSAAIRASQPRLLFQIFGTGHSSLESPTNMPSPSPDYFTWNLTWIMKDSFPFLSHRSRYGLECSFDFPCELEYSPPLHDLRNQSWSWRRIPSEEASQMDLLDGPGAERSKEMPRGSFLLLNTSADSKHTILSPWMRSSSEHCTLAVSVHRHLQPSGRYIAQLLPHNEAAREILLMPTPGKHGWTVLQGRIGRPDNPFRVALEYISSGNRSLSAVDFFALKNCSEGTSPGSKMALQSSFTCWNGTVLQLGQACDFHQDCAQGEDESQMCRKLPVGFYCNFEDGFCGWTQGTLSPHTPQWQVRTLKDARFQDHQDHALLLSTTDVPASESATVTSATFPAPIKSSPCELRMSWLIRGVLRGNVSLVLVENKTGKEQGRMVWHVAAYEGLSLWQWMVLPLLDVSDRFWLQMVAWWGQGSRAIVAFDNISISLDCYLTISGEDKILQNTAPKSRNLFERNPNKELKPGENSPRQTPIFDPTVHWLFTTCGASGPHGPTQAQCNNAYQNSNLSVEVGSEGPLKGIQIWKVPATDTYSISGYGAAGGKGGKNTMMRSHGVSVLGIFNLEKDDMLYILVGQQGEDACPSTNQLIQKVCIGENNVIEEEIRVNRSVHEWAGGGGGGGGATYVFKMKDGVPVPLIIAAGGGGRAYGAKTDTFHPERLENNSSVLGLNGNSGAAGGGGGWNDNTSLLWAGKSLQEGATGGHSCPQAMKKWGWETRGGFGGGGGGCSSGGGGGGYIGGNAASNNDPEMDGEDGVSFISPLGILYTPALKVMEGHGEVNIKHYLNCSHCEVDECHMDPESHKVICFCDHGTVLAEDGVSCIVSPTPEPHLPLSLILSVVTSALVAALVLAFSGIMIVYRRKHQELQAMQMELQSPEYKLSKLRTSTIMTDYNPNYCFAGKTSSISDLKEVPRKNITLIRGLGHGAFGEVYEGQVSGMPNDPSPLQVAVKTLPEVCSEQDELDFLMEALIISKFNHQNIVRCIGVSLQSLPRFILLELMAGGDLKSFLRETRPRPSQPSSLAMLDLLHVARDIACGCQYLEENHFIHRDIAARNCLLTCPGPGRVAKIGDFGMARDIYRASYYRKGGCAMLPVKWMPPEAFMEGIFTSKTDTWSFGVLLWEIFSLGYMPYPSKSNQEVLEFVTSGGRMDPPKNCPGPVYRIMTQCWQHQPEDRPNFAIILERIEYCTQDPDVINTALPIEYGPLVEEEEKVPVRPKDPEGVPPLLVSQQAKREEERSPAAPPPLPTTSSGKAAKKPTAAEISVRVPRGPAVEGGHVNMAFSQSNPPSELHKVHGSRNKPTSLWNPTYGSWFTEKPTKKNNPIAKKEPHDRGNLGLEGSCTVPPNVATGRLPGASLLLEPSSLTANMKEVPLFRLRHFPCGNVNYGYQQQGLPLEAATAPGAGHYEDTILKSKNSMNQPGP

Vascular endothelial growth factor receptor 2, sequence (P35968 whole entry): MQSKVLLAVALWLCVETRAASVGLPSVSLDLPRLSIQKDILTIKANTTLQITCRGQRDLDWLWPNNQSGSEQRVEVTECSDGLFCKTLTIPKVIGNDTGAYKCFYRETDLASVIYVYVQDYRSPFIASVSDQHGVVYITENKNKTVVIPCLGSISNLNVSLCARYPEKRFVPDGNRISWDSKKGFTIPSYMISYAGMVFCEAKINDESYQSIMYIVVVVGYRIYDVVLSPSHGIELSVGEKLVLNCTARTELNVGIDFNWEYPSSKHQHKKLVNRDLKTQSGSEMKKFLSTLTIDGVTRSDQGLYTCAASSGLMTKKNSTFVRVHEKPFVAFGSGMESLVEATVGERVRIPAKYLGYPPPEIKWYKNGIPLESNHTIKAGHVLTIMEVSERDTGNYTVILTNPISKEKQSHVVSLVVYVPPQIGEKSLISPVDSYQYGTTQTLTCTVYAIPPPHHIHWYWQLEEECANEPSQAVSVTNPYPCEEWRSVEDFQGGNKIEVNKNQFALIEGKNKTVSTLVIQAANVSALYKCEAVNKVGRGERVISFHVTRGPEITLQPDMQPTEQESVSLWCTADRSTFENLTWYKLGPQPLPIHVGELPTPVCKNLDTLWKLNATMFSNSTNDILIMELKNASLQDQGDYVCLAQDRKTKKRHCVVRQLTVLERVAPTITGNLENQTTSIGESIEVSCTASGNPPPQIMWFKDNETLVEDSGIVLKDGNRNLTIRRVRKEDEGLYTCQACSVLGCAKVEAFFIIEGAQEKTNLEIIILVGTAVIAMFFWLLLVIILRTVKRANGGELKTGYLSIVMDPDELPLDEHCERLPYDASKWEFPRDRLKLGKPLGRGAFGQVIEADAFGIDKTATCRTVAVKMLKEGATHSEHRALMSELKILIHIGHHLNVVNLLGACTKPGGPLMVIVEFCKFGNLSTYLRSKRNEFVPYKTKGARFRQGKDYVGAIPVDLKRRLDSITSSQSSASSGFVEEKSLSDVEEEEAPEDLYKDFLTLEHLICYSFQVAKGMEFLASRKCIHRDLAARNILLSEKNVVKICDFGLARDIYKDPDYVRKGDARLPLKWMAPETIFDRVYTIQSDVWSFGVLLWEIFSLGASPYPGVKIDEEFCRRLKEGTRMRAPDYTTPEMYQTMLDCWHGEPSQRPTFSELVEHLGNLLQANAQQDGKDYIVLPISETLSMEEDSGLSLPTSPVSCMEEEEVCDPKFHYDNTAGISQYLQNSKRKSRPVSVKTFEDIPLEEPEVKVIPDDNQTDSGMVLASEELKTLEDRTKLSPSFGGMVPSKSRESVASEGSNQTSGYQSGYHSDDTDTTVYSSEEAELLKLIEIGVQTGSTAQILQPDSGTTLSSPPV
Hepatocyte growth factor receptor, sequence (P08581 whole entry): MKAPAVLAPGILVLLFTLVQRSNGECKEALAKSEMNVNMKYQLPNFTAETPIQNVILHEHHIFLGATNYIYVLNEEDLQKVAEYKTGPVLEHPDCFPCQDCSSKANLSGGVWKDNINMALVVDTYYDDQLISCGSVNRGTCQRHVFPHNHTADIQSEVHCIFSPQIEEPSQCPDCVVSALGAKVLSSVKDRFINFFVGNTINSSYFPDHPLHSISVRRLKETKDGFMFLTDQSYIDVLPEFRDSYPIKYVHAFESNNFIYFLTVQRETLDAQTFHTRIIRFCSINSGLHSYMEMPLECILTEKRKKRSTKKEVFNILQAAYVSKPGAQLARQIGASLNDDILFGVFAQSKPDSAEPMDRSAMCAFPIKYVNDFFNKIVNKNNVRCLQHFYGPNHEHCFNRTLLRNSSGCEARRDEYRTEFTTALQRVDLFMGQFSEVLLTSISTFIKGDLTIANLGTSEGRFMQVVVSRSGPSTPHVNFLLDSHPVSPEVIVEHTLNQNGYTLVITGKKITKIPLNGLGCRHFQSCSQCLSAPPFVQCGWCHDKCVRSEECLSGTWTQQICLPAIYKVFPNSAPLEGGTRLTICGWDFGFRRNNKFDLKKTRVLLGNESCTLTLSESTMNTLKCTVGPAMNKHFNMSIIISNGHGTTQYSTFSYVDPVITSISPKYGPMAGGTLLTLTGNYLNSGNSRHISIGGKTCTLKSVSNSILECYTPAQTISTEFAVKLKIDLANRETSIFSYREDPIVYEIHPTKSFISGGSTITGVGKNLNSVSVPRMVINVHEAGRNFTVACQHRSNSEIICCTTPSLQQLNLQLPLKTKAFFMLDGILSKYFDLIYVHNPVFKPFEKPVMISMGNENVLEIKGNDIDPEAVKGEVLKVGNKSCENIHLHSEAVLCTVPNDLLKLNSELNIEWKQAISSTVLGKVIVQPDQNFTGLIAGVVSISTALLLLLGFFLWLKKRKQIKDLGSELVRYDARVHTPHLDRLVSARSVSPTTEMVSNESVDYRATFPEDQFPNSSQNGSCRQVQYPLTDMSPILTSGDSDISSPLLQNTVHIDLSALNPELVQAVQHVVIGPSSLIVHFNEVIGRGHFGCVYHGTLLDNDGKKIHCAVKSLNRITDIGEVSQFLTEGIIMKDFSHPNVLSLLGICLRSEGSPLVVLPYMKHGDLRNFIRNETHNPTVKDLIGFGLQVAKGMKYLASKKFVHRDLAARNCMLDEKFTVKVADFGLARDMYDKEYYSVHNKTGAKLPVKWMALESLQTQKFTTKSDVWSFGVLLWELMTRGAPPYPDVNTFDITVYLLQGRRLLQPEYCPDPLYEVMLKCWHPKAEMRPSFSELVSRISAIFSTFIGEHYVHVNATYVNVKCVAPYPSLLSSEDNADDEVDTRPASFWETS

Row | IC50 [1] | IC50 [2] | microsomal CLint [3] | IC50 [4] | microsomal CLint [5] | IC50 [6] | IC50 [24] | SMILES | other results
1 | 186 nM | > 5000 nM | 23 µL/min/mg | 4.8 nM | 15.8 µL/min/mg | 1060 nM |  | Cc1cc2c(cc1N1CCC(N3CCOCC3)CC1)C(C)(C)c1[nH]c3cc(C#N)ccc3c1C2=O | 
2 |  | > 5000 nM | 17.7 µL/min/mg | 3 nM | 8.7 µL/min/mg | > 5000 nM |  | CCc1cc2c(cc1N1CCC(N3CCOCC3)CC1)C(C)(C)c1[nH]c3cc(C#N)ccc3c1C2=O [ALECTINIB] | half-life [7]: 17.8 h; bioavailability [8]: 50.4%; clearance [9]: 7.79 mL/min/kg; Cmax [10]: 55.8 ng/mL; AUC [11]: 1400 ng·h/mL; AUC [12]: 696 ng·h/mL; inhibition in vivo at 20 mg/kg [13]: 119%; clearance [14]: 6.04 mL/min/kg; inhibition in vivo at 20 mg/kg [15]: 168%; Activity [16]: Non-toxic; bioavailability [17]: 65.2%; half-life [18]: 10.4 h; half-life [19]: 8.38 h; half-life [20]: 12.6 h; Vd [21]: 9.33 L/kg; Vd [22]: 5.28 L/kg; Cmax [23]: 60.8 ng/mL
3 | 3120 nM | > 5000 nM | 15.6 µL/min/mg | 22.4 nM | 4.4 µL/min/mg | > 5000 nM | 2.4 nM | CCc1cc2c(cc1N1CCN(C3CCC3)CC1)C(C)(C)c1[nH]c3cc(C#N)ccc3c1C2=O | 
4 | > 5000 nM | > 5000 nM |  |  |  | > 5000 nM |  | CCc1cc2c(cc1N1CCN(C3COC3)CC1)C(C)(C)c1[nH]c3cc(C#N)ccc3c1C2=O | 
5 | 759 nM | > 5000 nM | 106 µL/min/mg | 26.5 nM | 72 µL/min/mg | 2990 nM | 16 nM | CC1(C)c2cc(N3CCC(N4CCOCC4)CC3)ccc2C(=O)c2c1[nH]c1cc(C#N)ccc21 | 
6 | > 5000 nM | > 5000 nM | 14.2 µL/min/mg | 151 nM | 20.6 µL/min/mg | > 5000 nM |  | CC1(C)c2ccc(N3CCN(C4COC4)CC3)cc2C(=O)c2c1[nH]c1cc(C#N)ccc21 | 
7 | > 5000 nM | > 5000 nM | 16.4 µL/min/mg | 238 nM | 24.9 µL/min/mg | > 5000 nM | 233 nM | CC1(C)c2ccc(N3CCN(C4CC4)CC3)cc2C(=O)c2c1[nH]c1cc(C#N)ccc21 | 
8 | 882 nM | > 5000 nM | 59.1 µL/min/mg | 121 nM | 20 µL/min/mg | > 5000 nM | 44 nM | CC1(C)c2ccc(C3CCN(C4CC4)CC3)cc2C(=O)c2c1[nH]c1cc(C#N)ccc21 | 
9 | > 5000 nM | > 5000 nM | 17.1 µL/min/mg | 26.1 nM | 58.5 µL/min/mg | > 5000 nM | 1.1 nM | CCCc1cc2c(cc1N1CCC(N3CCOCC3)CC1)C(C)(C)c1[nH]c3cc(C#N)ccc3c1C2=O | 
10 | 2520 nM | > 5000 nM | 38.6 µL/min/mg | 86.9 nM | 38.6 µL/min/mg | > 5000 nM | 67 nM | CC1(C)c2ccc(C3CCN(C4COC4)CC3)cc2C(=O)c2c1[nH]c1cc(C#N)ccc21 | 
11 | 4210 nM | > 5000 nM | 22.1 µL/min/mg | 45.8 nM | 3.3 µL/min/mg | > 5000 nM | 5.2 nM | CCc1cc2c(cc1N1CCN(C3CC3)CC1)C(C)(C)c1[nH]c3cc(C#N)ccc3c1C2=O | 

— ChEMBL document CHEMBL1938232 (Bioorg Med Chem, 2012)
